Columns and labels:
U2OS = assay: Multiplex assay against U2OS; format: toxicity, cell-based; details: human
How it was run: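 At seeding, live cells were stained with Hoechst33342, BioTracker Green Microtubule Cytoskeleton Dye, MitoTracker Red and Annexin V Alexa Fluor 680. After compound addition they were imaged on a CQ1 microscope at 37°C and 5% CO2, and CellPathfinder machine-learning gating sorted them into Hoechst high-intensity objects or normal cells, with normal cells further split into healthy, pyknosed or fragmented nuclei and pyknosed cells into mitotic or apoptotic. Tubulin, mitochondrial-mass and membrane-permeability phenotypes are given as per cents of cells with healthy nuclei.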

HEK-293T = assay: Incucyte cell viability with HEK293T; format: toxicity, cell-based; details: human, 10 µM, compound concentration 10 uM; note: filed as whole numbers so only -1 and 0 and 1 occur
[1] = 12 h, 1 µM, compound concentration 1 uM, replicate 1
[2] = 12 h, 1 µM, compound concentration 1 uM, replicate 2
[3] = 12 h, 10 µM, compound concentration 10 uM, replicate 1
[4] = 12 h, 10 µM, compound concentration 10 uM, replicate 2
[5] = 24 h, 1 µM, compound concentration 1 uM, replicate 1
[6] = 24 h, 1 µM, compound concentration 1 uM, replicate 2
[7] = 24 h, 10 µM, compound concentration 10 uM, replicate 1
[8] = 24 h, 10 µM, compound concentration 10 uM, replicate 2
[9] = 48 h, 1 µM, compound concentration 1 uM, replicate 1
[10] = 48 h, 1 µM, compound concentration 1 uM, replicate 2
[11] = 48 h, 10 µM, compound concentration 10 uM, replicate 1
[12] = 48 h, 10 µM, compound concentration 10 uM, replicate 2

C=CC(=O)Nc1cc(-n2c(=O)ccc3cnc4ccc(-c5ccc(NS(C)(=O)=O)cc5)cc4c32)ccc1C
Population Apoptotic (%) (U2OS; [1]): 35%
Population Fragmented Nuclei (%) (U2OS; [1]): 6%
Population Healthy Nuclei (%) (U2OS; [1]): 80%
Population Hoechst High Intensity Objects (%) (U2OS; [1]): 3%
Population Membrane Permeable-Phenotype (%) (U2OS; [1]): 7%
Population Mitochondria Different-Phenotype (%) (U2OS; [1]): 4%
Population Mitotic Cells (%) (U2OS; [1]): 65%
Population Normal (%) (U2OS; [1]): 96%
Population Pyknosed Nuclei (%) (U2OS; [1]): 12%
Population Tubulin-Different-Phenotype (%) (U2OS; [1]): 6%
Total Cell Count (U2OS; [1]): 164
Population Apoptotic (%) (U2OS; [2]): 33%
Population Fragmented Nuclei (%) (U2OS; [2]): 10%
Population Healthy Nuclei (%) (U2OS; [2]): 77%
Population Hoechst High Intensity Objects (%) (U2OS; [2]): 7%
Population Membrane Permeable-Phenotype (%) (U2OS; [2]): 0%
Population Mitochondria Different-Phenotype (%) (U2OS; [2]): 10%
Population Mitotic Cells (%) (U2OS; [2]): 66%
Population Normal (%) (U2OS; [2]): 92%
Population Tubulin-Different-Phenotype (%) (U2OS; [2]): 10%
Total Cell Count (U2OS; [2]): 53
Population Apoptotic (%) (U2OS; [3]): 30%
Population Fragmented Nuclei (%) (U2OS; [3]): 19%
Population Healthy Nuclei (%) (U2OS; [3]): 66%
Population Hoechst High Intensity Objects (%) (U2OS; [3]): 7%
Population Membrane Permeable-Phenotype (%) (U2OS; [3]): 10%
Population Mitochondria Different-Phenotype (%) (U2OS; [3]): 26%
Population Mitotic Cells (%) (U2OS; [3]): 69%
Population Normal (%) (U2OS; [3]): 92%
Population Pyknosed Nuclei (%) (U2OS; [3]): 14%
Population Tubulin-Different-Phenotype (%) (U2OS; [3]): 29%
Total Cell Count (U2OS; [3]): 173
Population Apoptotic (%) (U2OS; [4]): 76%
Population Fragmented Nuclei (%) (U2OS; [4]): 8%
Population Healthy Nuclei (%) (U2OS; [4]): 54%
Population Hoechst High Intensity Objects (%) (U2OS; [4]): 9%
Population Membrane Permeable-Phenotype (%) (U2OS; [4]): 12%
Population Mitochondria Different-Phenotype (%) (U2OS; [4]): 56%
Population Mitotic Cells (%) (U2OS; [4]): 23%
Population Normal (%) (U2OS; [4]): 90%
Population Pyknosed Nuclei (%) (U2OS; [4]): 36%
Population Tubulin-Different-Phenotype (%) (U2OS; [4]): 52%
Total Cell Count (U2OS; [4]): 51
Population Apoptotic (%) (U2OS; [5]): 28%
Population Fragmented Nuclei (%) (U2OS; [5]): 6%
Population Healthy Nuclei (%) (U2OS; [5]): 86%
Population Hoechst High Intensity Objects (%) (U2OS; [5]): 4%
Population Membrane Permeable-Phenotype (%) (U2OS; [5]): 4%
Population Mitochondria Different-Phenotype (%) (U2OS; [5]): 8%
Population Mitotic Cells (%) (U2OS; [5]): 71%
Population Normal (%) (U2OS; [5]): 95%
Population Pyknosed Nuclei (%) (U2OS; [5]): 6%
Population Tubulin-Different-Phenotype (%) (U2OS; [5]): 12%
Total Cell Count (U2OS; [5]): 216
Population Apoptotic (%) (U2OS; [6]): 55%
Population Fragmented Nuclei (%) (U2OS; [6]): 11%
Population Healthy Nuclei (%) (U2OS; [6]): 76%
Population Hoechst High Intensity Objects (%) (U2OS; [6]): 2%
Population Membrane Permeable-Phenotype (%) (U2OS; [6]): 3%
Population Mitochondria Different-Phenotype (%) (U2OS; [6]): 15%
Population Mitotic Cells (%) (U2OS; [6]): 44%
Population Normal (%) (U2OS; [6]): 97%
Population Pyknosed Nuclei (%) (U2OS; [6]): 11%
Population Tubulin-Different-Phenotype (%) (U2OS; [6]): 22%
Total Cell Count (U2OS; [6]): 79
Population Apoptotic (%) (U2OS; [7]): 53%
Population Fragmented Nuclei (%) (U2OS; [7]): 17%
Population Healthy Nuclei (%) (U2OS; [7]): 69%
Population Hoechst High Intensity Objects (%) (U2OS; [7]): 3%
Population Membrane Permeable-Phenotype (%) (U2OS; [7]): 8%
Population Mitochondria Different-Phenotype (%) (U2OS; [7]): 17%
Population Mitotic Cells (%) (U2OS; [7]): 46%
Population Normal (%) (U2OS; [7]): 96%
Population Pyknosed Nuclei (%) (U2OS; [7]): 13%
Population Tubulin-Different-Phenotype (%) (U2OS; [7]): 15%
Total Cell Count (U2OS; [7]): 202
Population Apoptotic (%) (U2OS; [8]): 84%
Population Fragmented Nuclei (%) (U2OS; [8]): 21%
Population Healthy Nuclei (%) (U2OS; [8]): 32%
Population Hoechst High Intensity Objects (%) (U2OS; [8]): 5%
Population Membrane Permeable-Phenotype (%) (U2OS; [8]): 22%
Population Mitochondria Different-Phenotype (%) (U2OS; [8]): 50%
Population Mitotic Cells (%) (U2OS; [8]): 15%
Population Normal (%) (U2OS; [8]): 94%
Population Pyknosed Nuclei (%) (U2OS; [8]): 46%
Population Tubulin-Different-Phenotype (%) (U2OS; [8]): 33%
Total Cell Count (U2OS; [8]): 59
Population Apoptotic (%) (U2OS; [9]): 25%
Population Fragmented Nuclei (%) (U2OS; [9]): 5%
Population Healthy Nuclei (%) (U2OS; [9]): 87%
Population Hoechst High Intensity Objects (%) (U2OS; [9]): 2%
Population Membrane Permeable-Phenotype (%) (U2OS; [9]): 1%
Population Mitochondria Different-Phenotype (%) (U2OS; [9]): 14%
Population Mitotic Cells (%) (U2OS; [9]): 74%
Population Normal (%) (U2OS; [9]): 97%
Population Pyknosed Nuclei (%) (U2OS; [9]): 7%
Population Tubulin-Different-Phenotype (%) (U2OS; [9]): 14%
Total Cell Count (U2OS; [9]): 360
Population Apoptotic (%) (U2OS; [10]): 9%
Population Fragmented Nuclei (%) (U2OS; [10]): 9%
Population Healthy Nuclei (%) (U2OS; [10]): 81%
Population Hoechst High Intensity Objects (%) (U2OS; [10]): 3%
Population Membrane Permeable-Phenotype (%) (U2OS; [10]): 0%
Population Mitochondria Different-Phenotype (%) (U2OS; [10]): 12%
Population Mitotic Cells (%) (U2OS; [10]): 90%
Population Normal (%) (U2OS; [10]): 96%
Population Pyknosed Nuclei (%) (U2OS; [10]): 9%
Population Tubulin-Different-Phenotype (%) (U2OS; [10]): 20%
Total Cell Count (U2OS; [10]): 115
Population Apoptotic (%) (U2OS; [11]): 77%
Population Fragmented Nuclei (%) (U2OS; [11]): 15%
Population Healthy Nuclei (%) (U2OS; [11]): 72%
Population Hoechst High Intensity Objects (%) (U2OS; [11]): 4%
Population Membrane Permeable-Phenotype (%) (U2OS; [11]): 10%
Population Mitochondria Different-Phenotype (%) (U2OS; [11]): 19%
Population Mitotic Cells (%) (U2OS; [11]): 22%
Population Normal (%) (U2OS; [11]): 95%
Population Pyknosed Nuclei (%) (U2OS; [11]): 12%
Population Tubulin-Different-Phenotype (%) (U2OS; [11]): 9%
Total Cell Count (U2OS; [11]): 257
Population Apoptotic (%) (U2OS; [12]): 95%
Population Fragmented Nuclei (%) (U2OS; [12]): 19%
Population Healthy Nuclei (%) (U2OS; [12]): 35%
Population Hoechst High Intensity Objects (%) (U2OS; [12]): 5%
Population Membrane Permeable-Phenotype (%) (U2OS; [12]): 22%
Population Mitochondria Different-Phenotype (%) (U2OS; [12]): 33%
Population Mitotic Cells (%) (U2OS; [12]): 4%
Population Normal (%) (U2OS; [12]): 94%
Population Pyknosed Nuclei (%) (U2OS; [12]): 45%
Population Tubulin-Different-Phenotype (%) (U2OS; [12]): 33%
Total Cell Count (U2OS; [12]): 54
Growth Rate (HEK-293T; 0 h, replicate number 1, timepoint 0 hours): 0
Growth Rate (HEK-293T; 0 h, replicate number 2, timepoint 0 hours): 1
Growth Rate (HEK-293T; 6 h, replicate number 1, timepoint 6 hours): 0
Growth Rate (HEK-293T; 12 h, replicate number 1, timepoint 12 hours): 0
Growth Rate (HEK-293T; 18 h, replicate number 1, timepoint 18 hours): 0
Growth Rate (HEK-293T; 24 h, replicate number 1, timepoint 24 hours): 0
